Test results as given in ChEMBL document CHEMBL1135489, “Structurally simple trichostatin A-like straight chain hydroxamates as potent histone deacetylase inhibitors” (J Med Chem, 2002).

How the values were obtained:
Histone deacetylase 1 = Histone deacetylase 1 (Homo sapiens, UniProt Q13547); assay: Inhibition against partially purified human histone deacetylase 1 (HDAC-1)
A549 = assay: Inhibitory concentration required to reduce A549 tumor cell growth by 50% in MTT assay; format: functional, cell-based; settings: Homo sapiens
Outline: (§1)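 Compound dilution series added to plated cells, 72 h at 37 °C, 5% CO2. MTT then added at 0.5 mg/mL final for 4 h. Solubilization buffer (50% DMF, 20% SDS, pH 4.7) added, incubated overnight, read at 570 with 630 reference. OD converted to cell number from each line's standard growth curve.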

DU-145 = assay: Inhibitory concentration required to reduce DU145 tumor cell growth by 50% in MTT assay; format: functional, cell-based; settings: Homo sapiens; outline: as §1
NCI-H446 = assay: Inhibitory concentration required to reduce H446 tumor cell growth by 50% in MTT assay; format: functional, cell-based; settings: Homo sapiens; outline: as §1
HCT-116 = assay: Inhibitory concentration required to reduce HCT 116 tumor cell growth by 50% in MTT assay; format: functional, cell-based; settings: Homo sapiens; outline: as §1
HMEC = assay: Inhibitory concentration required to reduce normal human epithelial cell line (HMEC), growth by 50% in MTT assay; format: functional, cell-based; outline: as §1
MCF7 = assay: Inhibitory concentration required to reduce MCF-7 tumor cell growth by 50% in MTT assay; format: functional, cell-based; settings: Homo sapiens; outline: as §1
MDA-MB-231 = assay: Inhibitory concentration required to reduce MDAmb 231 tumor cell growth by 50% in MTT assay; format: functional, cell-based; settings: Homo sapiens; outline: as §1
SW48 = assay: Inhibitory concentration required to reduce SW48 tumor cell growth by 50% in MTT assay; format: functional, cell-based; settings: Homo sapiens; outline: as §1
T-24 = assay: Inhibitory concentration required to reduce T24 tumor cell growth by 50% in MTT assay; format: functional, cell-based; settings: Homo sapiens; outline: as §1

Sequence of Histone deacetylase 1 (Q13547 whole entry): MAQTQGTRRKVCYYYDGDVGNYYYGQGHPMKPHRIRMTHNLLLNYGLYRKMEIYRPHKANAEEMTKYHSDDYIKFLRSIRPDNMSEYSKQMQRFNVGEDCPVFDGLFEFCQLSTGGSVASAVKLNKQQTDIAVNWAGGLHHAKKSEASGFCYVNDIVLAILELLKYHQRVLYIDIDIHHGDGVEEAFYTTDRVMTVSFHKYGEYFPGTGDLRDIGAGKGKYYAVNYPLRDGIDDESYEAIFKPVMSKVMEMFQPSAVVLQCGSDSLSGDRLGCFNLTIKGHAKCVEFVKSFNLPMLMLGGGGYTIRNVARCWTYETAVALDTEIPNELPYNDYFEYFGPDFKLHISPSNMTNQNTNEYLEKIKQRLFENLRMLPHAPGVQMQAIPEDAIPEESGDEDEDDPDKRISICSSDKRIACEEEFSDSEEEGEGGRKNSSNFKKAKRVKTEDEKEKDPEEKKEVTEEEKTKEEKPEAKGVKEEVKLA

Row | Compound | IC50 (Histone deacetylase 1) | IC50 (A549) | IC50 (DU-145) | IC50 (NCI-H446) | IC50 (HCT-116) | IC50 (MCF7) | IC50 (MDA-MB-231) | IC50 (SW48) | IC50 (HMEC) | IC50 (T-24)
1 | O=C(CCCCCCC(=O)c1cccnc1)NO | 153 nM | – | – | – | – | – | – | – | – | –
2 | CC(/C=C/C(=O)NO)=C\[C@@H](C)C(=O)c1ccc(N(C)C)cc1 [TRICHOSTATIN] | – | 160 nM | 200 nM | 80 nM | < 50 nM | 100 nM | 90 nM | 100 nM | 1600 nM | 150 nM
3 | O=C(CCCCCCC(=O)c1ccc(C(F)(F)F)cc1)NO | 45 nM | – | – | – | – | – | – | – | – | –

Further lines, with some results ahead:

Row | IC50 (Histone deacetylase 1) | IC50 (A549) | IC50 (DU-145) | IC50 (NCI-H446) | IC50 (HCT-116) | IC50 (MCF7) | IC50 (MDA-MB-231) | IC50 (SW48) | Compound | IC50 (HMEC) | IC50 (T-24)
4 | 6 nM | – | – | – | – | – | – | – | O=C(CCCCC/C=C/c1ccc2ccccc2c1)NO | – | –
5 | 25 nM | – | – | – | – | – | – | – | O=C(CCCCCCCc1ccc2ccccc2c1)NO | – | –
6 | 4.5 nM | 5000 nM | 5500 nM | 1000 nM | 4000 nM | 2000 nM | 800 nM | 2500 nM | O=C(CCCCCCC(=O)c1ccc(N2CCN(c3ccccc3)CC2)cc1)NO | > 20000 nM | 7000 nM
